MC4R barr agon: activates human MC4R beta-arrestin recruitment. U2OS MC4R beta-arrestin complementation, luminescence; percent of melanotan II response, DMSO zero. activation, % at 8.9 µM. 0.98% of 360,000 active;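 active = activation above a per-plate cutoff, the mean activation of sample wells on that plate plus 3 SD, cut at about 8% in these data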
SMARCA2 act: SMARCA2 function activation, primary screen; AID 652017; 1% of 370,000 active; activation, % at 9.1 µM; MG213 cells, MMTV-luciferase reporter, dexamethasone, overnight; in the data active = activation above about 7.8%;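 also: 0% = vehicle wells and 100% = reference activator wells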
ATG4B inhibitor: ATG4B (human) cysteine protease inhibition; ATG4B cleavage of LC3-PLA2, NBD-HPC fluorescence, 1 h; inhibition, % at 8.33 µM; 0.51% of 340,000 active; in the data active = inhibition above about 40%
MPTP block: permeability transition pore inhibition. isolated mouse mitochondria, Ca2+ swelling absorbance, 30 min. inhibition, % at 10 µM. 1.4% of 360,000 active;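 active = inhibition of 50% or more, scaled per plate between neutral and stimulator controls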;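 also: 0% = DMSO wells given calcium and 100% = 1 mM EGTA wells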
MC4R antagonist: antagonists of human melanocortin 4 receptor (MC4R) | 0.48% of 360,000 active | MC4R-expressing cells, MTII-stimulated cAMP, LANCE TR-FRET | P32245 | inhibition, % at 6.5 µM;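 active = inhibition above its plate's cutoff, the mean of tested wells on that plate plus 3 SD, cut at about 29% in these data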;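 also: 0% = Melanotan II alone and 100% = Melanotan II plus saturating MCL0020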
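Material – human MC4R-expressing U2OS cells · Repeats – no replicates · Detection – TR-FRET with Eu-cAMP and labeled anti-cAMP, 671 nm · Times – compound 30 min, challenge 1 h, detection 1 h · Compound – single nominal compound dose of 6.5 µM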
MC4R barr conf: human MC4R beta-arrestin agonism confirmation | activation, % at 8.9 µM | 31% of 2,400 active | shares compounds with MC4R barr agon | U2OS MC4R beta-arrestin recruitment, luminescence; scaled DMSO 0%, Melanotan II 100% | AID 602192;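 active = mean activation across replicates above the hit cutoff set in the earlier primary screen, cut at about 8% in these data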
MOR DOR agonist: activates mu-delta opioid heterodimer, MC4R agonist counter-screen; shares compounds with MC4R barr agon; U2OS PathHunter beta-arrestin, beta-gal luminescence; percent of deltorphin B response, DMSO zero; activation, % at 9.2 µM; 5.8% of 2,400 active; AID 602194;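 active = mean activation across replicates exceeds the hit threshold derived in the earlier primary screen, cut at about 18% in these data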;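 also: 100% = deltorphin B at 0.9 µM final and 0% = DMSO alone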
Target sequence (P35372 whole entry, looked up): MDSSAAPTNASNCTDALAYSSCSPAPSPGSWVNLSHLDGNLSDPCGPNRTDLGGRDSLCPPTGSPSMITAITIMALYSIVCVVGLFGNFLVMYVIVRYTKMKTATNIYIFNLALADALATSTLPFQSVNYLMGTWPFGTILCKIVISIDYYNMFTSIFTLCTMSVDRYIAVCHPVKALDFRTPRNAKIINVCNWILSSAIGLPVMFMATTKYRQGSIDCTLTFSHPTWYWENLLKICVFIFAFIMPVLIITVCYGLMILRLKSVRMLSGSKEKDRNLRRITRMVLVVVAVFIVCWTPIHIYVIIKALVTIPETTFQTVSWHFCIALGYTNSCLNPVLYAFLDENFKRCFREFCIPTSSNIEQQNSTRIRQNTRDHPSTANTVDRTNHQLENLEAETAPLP
Target sequence (P41143 whole entry, looked up): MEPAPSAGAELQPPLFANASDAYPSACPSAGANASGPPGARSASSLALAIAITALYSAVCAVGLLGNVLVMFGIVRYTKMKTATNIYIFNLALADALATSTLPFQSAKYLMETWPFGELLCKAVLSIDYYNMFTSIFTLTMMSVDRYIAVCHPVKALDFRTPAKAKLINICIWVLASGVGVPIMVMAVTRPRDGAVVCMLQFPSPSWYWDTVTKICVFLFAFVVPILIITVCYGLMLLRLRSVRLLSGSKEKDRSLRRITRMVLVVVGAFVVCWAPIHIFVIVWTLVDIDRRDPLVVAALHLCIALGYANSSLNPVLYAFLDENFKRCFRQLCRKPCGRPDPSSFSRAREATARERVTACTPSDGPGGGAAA
Rh123 counter: mitochondrial membrane potential, counter-screen. shares compounds with MPTP block. 78% of 5,000 active. isolated mitochondria, Rhodamine 123 fluorescence. inhibition, % at 10 µM. AID 624504; in the data active = inhibition above about 22%;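 also: 0% = DMSO vehicle and 100% = positive control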
MPTP swell DR: MPTP inhibition, dose response swelling confirmation. IC50, µM. isolated mitochondria swelling, absorbance. 58% of 780 active. shares compounds with MPTP block; in the data active = IC50 below about 20 µM
MPTP cs DR: active in counter-screen for permeability transition pore inhibitors; shares compounds with MPTP block; isolated mitochondria counterscreen, fluorescence read-out; IC50, µM; 49% of 780 active; in the data active = IC50 below about 80 µM
The depositor's hits bear a star; · = no result shown. Most compounds without a hit are left out; they make up all but 4.1% or so of the library.

SMILES	MC4R barr agon	SMARCA2 act	ATG4B inhibitor	MPTP block	MC4R antagonist	MC4R barr conf	MOR DOR agonist	Rh123 counter	others
Oc1ccccc1/C=N/NC(=S)NC1CC2CCC1C2 (centres undefined)	12*	1	-11	54*	11	-2	7	67*
COc1ccc(C(=O)N(C)[C@H]2C[C@H]3c4[nH]c5c(-c6ccccc6)cccc5c4CCN3C(=O)[C@H]2[C@H](C)O)cc1	·	-2	·	·	·	·	·	·
COc1ccc(-n2c(SCC(=O)NC3CCCCCC3)nnc2-c2ccncc2)cc1	·	2	·	·	·	·	·	·
Cc1ccc(CNC(=S)Nc2ccc(C)c([N+](=O)[O-])c2)cc1	13*	-1	8	102*	2	0	7	98*
O=C(OC12CCCN(C1)/C(=C/c1cccc(Cl)c1)C2)c1ccccc1 (centres undefined)	·	-3	·	·	·	·	·	·
COc1cc(-c2nc(-c3ccccc3)c(-c3ccc(F)cc3)[nH]2)cc2c1OCO2	12*	-1	10	89*	12	3	10	63*
CCc1c(C)sc(NC(=O)Cn2nc(C(F)(F)F)c3c2CCCC3)c1C#N	10*	2	-6	65*	4	5	5	77*
c1cc2c(cc1C1CCCCC1)c1c3n2CCCNC3CCC1 (centres undefined)	15*	-6	1	80*	-12	32*	11	-29
O=[N+]([O-])c1ccc(N/N=C/c2ccccc2)c(F)c1	12*	3	-2	83*	22	1	7	80*
O=c1[nH]c(CSc2nc(-c3ccc(F)cc3)cs2)nc2ccccc12	9.6*	0	1	2	-27	2	4	·
CCOC(=O)c1sc(NC(=O)c2cccc(S(=O)(=O)N(CC)CC)c2)cc1C	12*	0	-14	51*	18	0	5	11	MPTP swell DR=>100;MPTP cs DR=<2.5*
COc1ccccc1-c1csc(-n2ncc(C#N)c2N)n1	0	0	·	-2	-11	·	·	·
COc1cc(/C=C/C(=O)OCC(=O)c2ccc3c(c2)NC(=O)CO3)ccc1OC(F)F	0	6	0	0	9	·	·	·
Cc1c[nH]c2cccc(-c3ccc4c(c3)OCO4)c12	·	-3	·	·	·	·	·	·
COc1ccc(N2C[C@@]3(O)CC[C@@H](O)[C@@H](OC)[C@@H]3[C@@]2(C)[C@H](O)CC=C(C)C)cc1	·	3	·	·	·	·	·	·
CCn1cc([N+](=O)[O-])c(C(=O)N2N=C(c3ccc4ccccc4c3)CC2c2cc(Br)ccc2O)n1 (centres undefined)	16*	·	-9	1	5	9.0*	6	·
CC(=O)N1c2cc(S(=O)(=O)N3CCN(c4ccccc4F)CC3)c(Br)cc2CC1C (centres undefined)	·	-4	·	·	·	·	·	·
CC(C)(C)c1nc(CN2CCOCC2)cc(CN2CCOCC2)c1O	1	2	1	5	0	·	·	·
Cc1nn(-c2ccccc2)c2sc(C(=O)NNC(=O)COc3cccc4ccccc34)cc12	25*	-1	-12	1	4	6	4	·
O=C1c2cccc3cccc(c23)C(=O)N1CC1CCN(CC(O)COc2ccc3ccccc3c2)CC1 (centres undefined)	55*	-3	-26	89*	-3	22*	16	99*
O=C(C(=O)N1CCC(CNS(=O)(=O)c2ccc(F)c(F)c2)CC1)c1cc2ccccc2o1	·	-6	·	·	·	·	·	·

High-throughput results (PubChem)
